Test results from PMC5736852 (British Journal of Clinical Pharmacology, 2017).
Where two headings read alike, the source gives them in different places. Marks after values point to notes of the source that are not given here.

Key:
[1] = Global population pharmacokinetic analysis of alisertib in cancer patients; type: in vivo, human; conditions: for half-life: human, plasma, oral
[2] = Exposure–safety logistic regression; type: in vivo, human
Outline: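 Cancer patients (Western and Japan/East Asia) took oral test compound for 7 days in 21-day cycles, fasting from 2 h before to 1 h after dosing. Plasma levels were measured by LC/MS/MS. Per-patient time-averaged AUC per day covered dosing start to onset of worst-grade toxicity, from actual doses and individual CL/F from a two-compartment population PK model. Incidence (n = 591/593/594) was regressed logistically on log-transformed AUC.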

[3] = Western patients, cited from earlier work
[4] = cited from earlier work
[5] = 30 mg b.i.d., patients in East Asia
[6] = 50 mg b.i.d., patients in East Asia
[7] = 50 mg b.i.d., patients in the West
[8] = East Asian patients, b.i.d. dosing

COc1cc(Nc2ncc3c(n2)-c2ccc(Cl)cc2C(c2c(F)cccc2OC)=NC3)ccc1C(=O)O [alisertib]
GM (CV) dose-normalized alisertib AUC(0–τ) ([1]; Asian patients in Asia, n = 59): 797 (45%) nM.h | GM (CV) dose-normalized alisertib AUC(0–τ) ([1]; Asian patients in the West, n = 8): 475 (43%) nM.h | geometric mean (%CV) dose-normalized alisertib AUC0–τ,ss ([1]; Region East, All (Japanese, Korean, Chinese), n = 59): 797 (45) nM.h mg^–1 | geometric mean (%CV) dose-normalized alisertib AUC0–τ,ss ([1]; Region East, Chinese, n = 22): 752 (48) nM.h mg^–1 | geometric mean (%CV) dose-normalized alisertib AUC0–τ,ss ([1]; Region East, Japanese, n = 23): 799 (34) nM.h mg^–1 | geometric mean (%CV) dose-normalized alisertib AUC0–τ,ss ([1]; Region East, Korean, n = 13): 885 (53) nM.h mg^–1 | geometric mean (%CV) dose-normalized alisertib AUC0–τ,ss ([1]; Region West, All non-Asian races, n = 604): 482 (43) nM.h mg^–1 | geometric mean (%CV) dose-normalized alisertib AUC0–τ,ss ([1]; Region West, All, n = 612): 482 (43) nM.h mg^–1 | geometric mean (%CV) dose-normalized alisertib AUC0–τ,ss ([1]; Region West, Asian, n = 8): 475 (43) nM.h mg^–1 | geometric mean (%CV) dose-normalized alisertib AUC0–τ,ss ([1]; Region West, Black, n = 33): 462 (57) nM.h mg^–1 | geometric mean (%CV) dose-normalized alisertib AUC0–τ,ss ([1]; Region West, White, n = 556): 482 (43) nM.h mg^–1 | BSAV1, effect of BSA on V1/F, pop value ([1]; final model): 0.899 | CL/F, V1/F, V2/F and Q/F lower in the East Asian region ([1]; final model): 34.1% | KTR, transit compartment rate constant, pop value ([1]; final model): 4.17 1 h^–1 | V1/F, apparent central volume, pop value ([1]; final model): 54.3 L | V2/F, apparent peripheral volume, pop value ([1]; final model): 28.7 L | net mean transit time for oral absorption ([1]; final model): 0.96 h | CL/F, apparent clearance, pop value ([1]; final model (analysis data set n = 422)): 4.11 l h^–1 | higher bioavailability (F) in East Asian region compared with Western patients ([1]; final model, covariate effect of region on F): 52% | RGNF, effect of region, pop value ([1]; final model, affected parameters multiplied by (1–0.341) for East Asian region): −0.341 ^a | half-life ([1]; population alpha half-life, final model): 1.71 h | half-life ([1]; population beta half-life, final model): 15.1 h | GM (CV) dose-normalized alisertib AUC(0–τ) ([1]; non-Asian patients in the West, n = 604): 482 (43%) nM.h | estimated population mean time-averaged AUC [2, 5]: 14.23 μM*h day^–1 | estimated probability of grade ≥2 diarrhoea [2, 5]: 12% | estimated probability of grade ≥2 stomatitis [2, 5]: 6.5% | estimated probability of grade ≥3 neutropenia [2, 5]: 37% | estimated population mean time-averaged AUC [2, 6]: 23.72 μM*h day^–1 | estimated probability of grade ≥2 diarrhoea [2, 6]: 17% | estimated probability of grade ≥2 stomatitis [2, 6]: 13% | predicted probability of grade ≥3 neutropenia [2, 6]: 46% | estimated population mean time-averaged AUC [2, 7]: 15.63 μM*h day^–1 | estimated probability of grade ≥2 diarrhoea [2, 7]: 13% | estimated probability of grade ≥2 stomatitis [2, 7]: 7% | predicted probability of grade ≥3 neutropenia [2, 7]: 39% | maximum tolerated dose (MTD) ([3]; b.i.d. for 7 days in a 21-day cycle): 50 mg | median Tmax ([3]; postdose): 2 to 3 h | mean steady-state half-life following multiple dosing [3]: 19 to 23 h | patients who discontinued alisertib owing to treatment-emergent AEs ([4]; East Asian patients, 30 mg b.i.d., two of 30 patients): 6.7% | half-life [4, 8]: 15 to 17 h | median Tmax [4, 8]: 2 to 3 h | maximum tolerated dose (MTD) ([4]; East Asian patients, b.i.d. for 7 days in 21-day cycles): 30 mg | higher geometric mean steady-state systemic exposure in East Asian patients ([4]; East Asian vs Western patients): approximately 70% | mean CL/F in East Asian patients lower than in Western patients ([4]; East Asian vs Western patients): approximately 40%
